How the values were obtained:
Type in all cases: functional
SK-MEL-28 = test: Growth inhibition of human SK-MEL-28 cells assessed as cell growth at 10 uM after 48 hrs by sulforhodamine B assay; details: SK-MEL-28, 48 h, read-out: Activity
How it was run: (§1)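 Single-dose NCI-60 screen: adherent cells in RPMI 1640 with 5% FBS were exposed to 10 µM for 48 h at 37 °C after a 24 h preincubation. They were fixed in situ with cold TCA (10% final), stained with 0.4% SRB in 1% acetic acid, solubilized in 10 mM Tris base, and read at 515 nm. Percent growth was taken relative to time-zero and control plates.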

SNB-75 = test: Growth inhibition of human SNB75 cells assessed as cell growth at 10 uM after 48 hrs by sulforhodamine B assay; details: SNB-75, 48 h, read-out: Activity
How it was run: (§2)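 Single-dose NCI-60 test at 10 µM. Cells were grown in RPMI 1640 with 5% FBS and 2 mM L-glutamine, preincubated 24 h, with T0 plates TCA-fixed. Exposure was 48 h at 37 °C, 5% CO2. Cells were fixed with cold TCA (final 10%, 4 °C, 60 min), stained with SRB and read at 515 nm. Percent growth was taken relative to T0 and untreated control; negative values denote cell kill.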

786-0 [1] = test: Growth inhibition of human 786-0 cells assessed as cell growth at 10 uM after 48 hrs by sulforhodamine B assay; details: 786-0, 48 h, read-out: Activity
How it was run: (§3)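 NCI-60 single-dose screen at 10 µM: cells in RPMI 1640 with 5% FBS, preincubated 24 h, then exposed 48 h at 37 °C. TCA fixation (16% final for suspension cells), SRB staining, absorbance 515 nm. Percent growth relative to time-zero and untreated control plates; negative values indicate cell kill.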

UACC-62 = test: Growth inhibition of human UACC62 cells assessed as cell growth at 10 uM after 48 hrs by sulforhodamine B assay; details: UACC-62, 48 h, read-out: Activity; how it was run: as §2
OVCAR-5 [2] = test: Growth inhibition of human OVCAR5 cells assessed as cell growth at 10 uM after 48 hrs by sulforhodamine B assay; details: OVCAR-5, 48 h, read-out: Activity; how it was run: as §1
HCT-15 = test: Growth inhibition of human HCT15 cells assessed as cell growth at 10 uM after 48 hrs by sulforhodamine B assay; details: HCT-15, 48 h, read-out: Activity; how it was run: as §3
MDA-MB-468 [3] = test: Growth inhibition of human MDA-MB-468 cells assessed as cell growth at 10 uM after 48 hrs by sulforhodamine B assay; details: MDA-MB-468, 48 h, read-out: Activity; how it was run: as §1
ACHN = test: Growth inhibition of human ACHN cells assessed as cell growth at 10 uM after 48 hrs by sulforhodamine B assay; details: read-out: Activity; how it was run: as §3
SK-MEL-5 = test: Growth inhibition of human SK-MEL-5 cells assessed as cell growth at 10 uM after 48 hrs by sulforhodamine B assay; details: SK-MEL-5, 48 h, read-out: Activity; how it was run: as §1
LOX IMVI = test: Growth inhibition of human LOXIMVI cells assessed as cell growth at 10 uM after 48 hrs by sulforhodamine B assay; details: read-out: Activity; how it was run: as §3
SF-268 = test: Growth inhibition of human SF268 cells assessed as cell growth at 10 uM after 48 hrs by sulforhodamine B assay; details: SF-268, 48 h, read-out: Activity; how it was run: as §1
UACC-257 = test: Growth inhibition of human UACC257 cells assessed as cell growth at 10 uM after 48 hrs by sulforhodamine B assay; details: UACC-257, 48 h, read-out: Activity; how it was run: as §2
NCI-H522 = test: Growth inhibition of human NCI-H522 cells assessed as cell growth at 10 uM after 48 hrs by sulforhodamine B assay; details: NCI-H522, 48 h, read-out: Activity; how it was run: as §1
MDA-MB-468 [4] = test: Growth inhibition of human MDA-MB-468 cells after 48 hrs by sulforhodamine B assay; details: MDA-MB-468, 48 h
How it was run: (§4)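 NCI-60 panel cells grown in RPMI 1640 with 5% FBS and 2 mM L-glutamine, seeded at 5000–40,000 cells/well and preincubated 24 h. Five 10-fold dilutions (0.001–100 µM) from DMSO stocks were added for 48 h at 37 °C. Adherent cells were fixed with cold TCA (10% final) for 60 min at 4 °C, stained with 0.4% SRB, and read at 515 nm. GI50 was set where 100×(T−T0)/(C−T0)=50.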

T47D = test: Growth inhibition of human T47D cells after 48 hrs by sulforhodamine B assay
How it was run: (§5)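 NCI-60 five-dose screen. Cells were grown in RPMI 1640 with 5% FBS and 2 mM L-glutamine, plated at 5000–40,000 cells/well and incubated 24 h before dosing, with T0 plates TCA-fixed. DMSO stocks were diluted to doses of […] and exposed 48 h at 37 °C, 5% CO2. Cells were fixed with cold TCA (final 10%, 60 min, 4 °C), stained with 0.4% SRB in 1% acetic acid for 10 min, solubilized in 10 mM trizma base and read at 515 nm. GI50 is where 100×(T−T0)/(C−T0)=50.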

786-0 [5] = test: Growth inhibition of human 786-0 cells after 48 hrs by sulforhodamine B assay; details: 786-0, 48 h
How it was run: (§6)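 NCI-60 screen: cells in RPMI 1640 with 5% FBS and 2 mM glutamine, 5000–40,000 cells/well, preincubated 24 h. Five concentrations (10-fold dilutions; 100 to 0.001 µM) applied for 48 h at 37 °C. TCA fixation, SRB stain, absorbance at 515 nm. Time-zero plates included; GI50 where 100×(T−T0)/(C−T0)=50.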

RPMI-8226 = test: Growth inhibition of human RPMI8226 cells after 48 hrs by sulforhodamine B assay; details: RPMI-8226, 48 h
How it was run: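 NCI-60 suspension lines in RPMI 1640 with 5% FBS and 2 mM L-glutamine, preincubated 24 h. A five-concentration 10-fold series (0.001–100 µM) was given for 48 h at 37 °C. Settled cells were fixed with 80% TCA (16% final), stained with SRB, and read at 515 nm. GI50 was taken where 100×(T−T0)/(C−T0)=50, with T0 plates fixed at drug addition.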

SF-539 = test: Growth inhibition of human SF539 cells after 48 hrs by sulforhodamine B assay; details: SF-539, 48 h; how it was run: as §4
TK-10 = test: Growth inhibition of human TK10 cells after 48 hrs by sulforhodamine B assay; details: TK-10, 48 h; how it was run: as §5
KM12 = test: Growth inhibition of human KM12 cells after 48 hrs by sulforhodamine B assay; details: KM12, 48 h; how it was run: as §6
NCI-H23 = test: Growth inhibition of human NCI-H23 cells after 48 hrs by sulforhodamine B assay; details: NCI-H23, 48 h; how it was run: as §4
A498 = test: Growth inhibition of human A498 cells after 48 hrs by sulforhodamine B assay; details: A498, 48 h; how it was run: as §6
OVCAR-5 [6] = test: Growth inhibition of human OVCAR5 cells after 48 hrs by sulforhodamine B assay; details: OVCAR-5, 48 h; how it was run: as §4
PC-3 = test: Growth inhibition of human PC3 cells after 48 hrs by sulforhodamine B assay; details: PC-3, 48 h; how it was run: as §4

SMILES	growth at 10 µM (SK-MEL-28) [%]	growth at 10 µM (SNB-75) [%]	growth at 10 µM (786-0 [1]) [%]	growth at 10 µM (UACC-62) [%]	growth at 10 µM (OVCAR-5 [2]) [%]	growth at 10 µM (HCT-15) [%]	growth at 10 µM (MDA-MB-468 [3]) [%]	growth at 10 µM (ACHN) [%]	growth at 10 µM (SK-MEL-5) [%]	growth at 10 µM (LOX IMVI) [%]	growth at 10 µM (SF-268) [%]	growth at 10 µM (UACC-257) [%]	growth at 10 µM (NCI-H522) [%]	also measured
CC(C)=CCC/C(C)=C/CC/C(C)=C/CC[C@]1(C)CCc2c3c(c(C)c(C)c2O1)OCN(CCCCCCCCCCO)C3	98.2	91.4	99.2	103	106	91.1	91.9	92.6	95.6	93.6	94.2	102		
COc1ccc(CCN2COc3c(C)c(C)c4c(c3C2)CC[C@@](C)(CC/C=C(\C)CC/C=C(\C)CCC=C(C)C)O4)cc1OC	93.6	82.8	94.9	96.5	101	102	95.1	95.8	107	98.6	94.8	105	98.6	
CC(C)=CCC/C(C)=C/CC/C(C)=C/CC[C@]1(C)CCc2cc(O)c(C)c(C)c2O1 [GAMMA-TOCOTRIENOL]	97.3	84.3	114	108	114	102	108	100	99.1	90	108	123	68.8	
CC(C)=CCC/C(C)=C/CC/C(C)=C/CC[C@]1(C)CCc2c(CNCCc3ccc(O)cc3)c(O)c(C)c(C)c2O1	93.4	68.1	78.2	106	113	106	104	98.7	111	63.9	96.9	102	105	
CC(C)=CCC/C(C)=C/CC/C(C)=C/CC[C@]1(C)CCc2c3c(c(C)c(C)c2O1)OCN(CCc1ccc(O)cc1)C3	76.6	69.2	77.3	104	111	102	88.8	99.8	115	30.3	83.7	93.6	90	
CC(C)=CCC/C(C)=C/CC/C(C)=C/CC[C@]1(C)CCc2c3c(cc(C)c2O1)OCN(CCCCCCCCCCCCO)C3	75.3	97.7	97	67.2	102	82.9	77.4	91.3	58.1	67.1	98.7	64.3	36.7	
CC(C)=CCC/C(C)=C/CC/C(C)=C/CC[C@]1(C)CCc2c3c(cc(C)c2O1)OCN(CCCCCCCCCCO)C3	99.9	74.5	85.3	109	105	96.9	83.8	99.1	85.2	87.3	97.7	81.4	86	
CC(C)=CCC/C(C)=C/CC/C(C)=C/CC[C@]1(C)CCc2c3c(c(C)c(C)c2O1)OCN(CCCCO)C3	106	74.2	72.8	96.6	83.1		57	78.8	91	-90.5	75.2	112	86.7	GI50 (MDA-MB-468 [4]): 2.53 µM; GI50 (T47D): > 10 µM; GI50 (786-0 [5]): > 10 µM; GI50 (RPMI-8226): 5.15 µM; GI50 (SF-539): > 10 µM; GI50 (TK-10): > 10 µM; GI50 (KM12): 1.94 µM; GI50 (NCI-H23): > 10 µM; GI50 (A498): > 10 µM; GI50 (OVCAR-5 [6]): > 10 µM; GI50 (PC-3): 8.37 µM
COc1ccc(CCNCc2c(O)c(C)c(C)c3c2CC[C@@](C)(CC/C=C(\C)CC/C=C(\C)CCC=C(C)C)O3)cc1OC	92.6	80.5	78.1	98.3	104	104	59.1	97.5	108	52.9	98	107	96.2	
CC(C)=CCC/C(C)=C/CC/C(C)=C/CC[C@]1(C)CCc2c3c(c(C)c(C)c2O1)OCN(CCCCCCCCCCCCO)C3	110	94.6	110	89.5	114	100	106	105	92.8	100	116	104	69.5	
CC(C)=CCC/C(C)=C/CC/C(C)=C/CC[C@]1(C)CCc2c3c(cc(C)c2O1)OCN(CCc1ccc(O)cc1)C3	-83.8	44.4	69		91.2	80.4	-44.6	91	73.8	-93	18.2	105	-50.5	GI50 (MDA-MB-468 [4]): 1.55 µM; GI50 (T47D): 6.06 µM; GI50 (786-0 [5]): 6.61 µM; GI50 (RPMI-8226): 4.03 µM; GI50 (SF-539): 6.41 µM; GI50 (TK-10): 5.56 µM; GI50 (KM12): 1.6 µM; GI50 (NCI-H23): 6.82 µM; GI50 (A498): 6.21 µM; GI50 (OVCAR-5 [6]): 6.11 µM; GI50 (PC-3): 5.07 µM

From ChEMBL document CHEMBL2380254, “Optimization of tocotrienols as antiproliferative and antimigratory leads” (Eur J Med Chem, 2013)
